Experimental data published in ChEMBL document CHEMBL4052817 (J Med Chem, 2017).
Blank lines part the entries; values can stand above or below the molecule they belong to.

What was measured:
[1] = system: Plasma; experiment: Drug level in mouse plasma treated with (R)-3-(5-fluoro-1H-indol-3-yl)pyrrolidine-2,5-dione after 48 hrs; type: ADME, cell-free
How it was run: (§1)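 (R)-enantiomer incubated for 48 h in phosphate-buffered saline (pH 7.4) or in mouse, rat, dog or acidified dog plasma. The (R)-enantiomer remaining and (S)-enantiomer formed were quantified (%) by chiral LC/MS-MS.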

[2] = Fraction unbound in human plasma after 48 hrs; type: ADME, cell-free
[3] = system: Plasma; experiment: Drug level in dog acidified plasma treated with (R)-3-(5-fluoro-1H-indol-3-yl)pyrrolidine-2,5-dione after 48 hrs; type: ADME, cell-free, Canis lupus familiaris; how it was run: as §1
[4] = system: Plasma; experiment: Drug level in rat plasma treated with (R)-3-(5-fluoro-1H-indol-3-yl)pyrrolidine-2,5-dione after 48 hrs; type: ADME, cell-free; how it was run: as §1
[5] = system: Plasma; experiment: Drug level in dog plasma treated with (R)-3-(5-fluoro-1H-indol-3-yl)pyrrolidine-2,5-dione after 48 hrs; type: ADME, cell-free, Canis lupus familiaris; how it was run: as §1
[6] = Drug level in phosphate buffer saline at pH 7.4 treated with (R)-3-(5-fluoro-1H-indol-3-yl)pyrrolidine-2,5-dione after 48 hrs; how it was run: as §1
[7] = system: Cynomolgus monkey; experiment: Drug level in cynomolgus monkey treated with (R)-3-(5-fluoro-1H-indol-3-yl)pyrrolidine-2,5-dione at 10 mg/kg, po; type: ADME, organism-based, Macaca fascicularis; details: in vivo
How it was run: (§2)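 (R)-enantiomer or racemate dosed orally at 10 mg/kg to monkeys. Total plasma concentrations of each enantiomer were followed over time.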

[8] = molecular target: Indoleamine 2,3-dioxygenase 1 (Homo sapiens, UniProt P14902); experiment: Inhibition of human recombinant IDO-1 using L-Trp as substrate after 15 mins by PDMAB-based assay
[9] = Clearance in mouse; type: ADME, organism-based; details: in vivo
[10] = Apparent permeability across human Caco2 cells; type: ADME, cell-based; details: Caco-2
[11] = molecular target: T1, Cytochrome P450 1A2 (Homo sapiens, UniProt P05177); experiment: Inhibition of CYP1A2 (unknown origin); type: ADME
T1 sequence (P05177 whole entry): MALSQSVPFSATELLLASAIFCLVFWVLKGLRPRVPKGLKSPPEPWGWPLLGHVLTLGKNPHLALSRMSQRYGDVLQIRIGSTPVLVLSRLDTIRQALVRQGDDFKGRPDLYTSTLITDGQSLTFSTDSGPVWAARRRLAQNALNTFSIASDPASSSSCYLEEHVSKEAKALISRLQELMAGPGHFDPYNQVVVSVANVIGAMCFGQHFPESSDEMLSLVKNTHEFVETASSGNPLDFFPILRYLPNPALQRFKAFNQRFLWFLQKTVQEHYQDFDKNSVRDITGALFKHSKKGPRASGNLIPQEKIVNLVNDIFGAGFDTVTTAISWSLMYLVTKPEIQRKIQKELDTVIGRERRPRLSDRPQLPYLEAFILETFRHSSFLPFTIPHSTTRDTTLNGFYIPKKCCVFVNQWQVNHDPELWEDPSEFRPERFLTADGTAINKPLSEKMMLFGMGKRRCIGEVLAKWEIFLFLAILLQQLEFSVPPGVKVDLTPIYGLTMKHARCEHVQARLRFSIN

[12] = Oral bioavailability in mouse at 30 mg/kg; type: ADME, organism-based; details: in vivo
[13] = molecular target: Cytochrome P450 2C19 (Homo sapiens, UniProt P33261); experiment: Inhibition of CYP2C19 (unknown origin); type: ADME
[14] = Intrinsic clearance in mouse microsomes; type: ADME, Microsome
[15] = molecular target: Cytochrome P450 2C9 (Homo sapiens, UniProt P11712); experiment: Inhibition of CYP2C9 (unknown origin); type: ADME
[16] = Oral bioavailability in mouse at 5 mg/kg; type: ADME, organism-based; details: in vivo
[17] = Intrinsic clearance in human microsomes; type: ADME, Microsome
[18] = molecular target: Cytochrome P450 3A4 (Homo sapiens, UniProt P08684); experiment: Inhibition of CYP3A4 (unknown origin); type: ADME
[19] = Fraction unbound in human plasma; type: ADME, cell-free
How it was run: (§3)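 Racemate incubated with plasma from preclinical species and humans. The unbound fraction of the (R)-enantiomer was determined.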

[20] = Fraction unbound in mouse plasma; type: ADME, cell-free; how it was run: as §3
[21] = Efflux ratio of apparent permeability across human Caco2 cells; type: ADME, cell-based; details: Caco-2
[22] = molecular target: Cytochrome P450 2D6 (Homo sapiens, UniProt P10635); experiment: Inhibition of CYP2D6 (unknown origin); type: ADME
[23] = Volume of distribution at steady state in mouse; type: ADME, organism-based; details: in vivo, read-out: Vdss
How it was run: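 Single 1 mg/kg IV dose of the racemate to male CD-1 mice (n=3). The plasma active enantiomer was quantified by chiral LC-MS/MS, and Vss was taken from the plasma concentration–time profile.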

[24] = Half life in mouse; type: ADME, organism-based; details: in vivo
[25] = Drug metabolism in human hepatocytes in absence of CYP inhibitor ABT; type: ADME, cell-based, Hepatocyte; details: read-out: Drug metabolism
[26] = AUC (infinity) in rat at 1 mg/kg, iv; type: ADME, organism-based; set-up: dose 1 mg/kg, time infinity, route intravenous; details: in vivo
[27] = Inhibition of dog IDO-1 using tryptophan as substrate after 22 mins by LC-MS/MS method
[28] = Drug metabolism in human hepatocytes in presence of CYP inhibitor ABT; type: ADME, cell-based, Hepatocyte; details: with ABT (CYP inhibitor), read-out: Drug metabolism
[29] = Metabolic stability in rat plasma assessed as parent compound remaining after 48 hrs; type: ADME, cell-free; details: read-out: Stability
How it was run: (§4)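 Active enantiomer incubated 48 h in mouse, dog or rat plasma, or in dog plasma that had been acidified; remaining enantiomer and formed antipode measured by chiral LC/MS-MS.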

[30] = system: Cynomolgus monkey; experiment: Drug metabolism in cynomolgus monkey assessed as (S)-3-(5-fluoro-1H-indol-3-yl)pyrrolidine-2,5-dione formation at 10 mg/kg, po; type: ADME, organism-based, Macaca fascicularis; details: in vivo; how it was run: as §2
[31] = Metabolic stability in dog plasma assessed as parent compound remaining after 48 hrs; type: ADME, cell-free, Canis lupus familiaris; details: read-out: Stability; how it was run: as §4
[32] = AUC (infinity) in dog at 1 mg/kg, iv; type: ADME, organism-based, Canis lupus familiaris; set-up: dose 1 mg/kg, route intravenous, time infinity; details: in vivo
[33] = system: Canis familiaris; experiment: AUC (infinity) in dog assessed as (S)-3-(5-fluoro-1H-indol-3-yl)pyrrolidine-2,5-dione at 1 mg/kg, iv; type: ADME, organism-based, Canis lupus familiaris; set-up: dose 1 mg/kg, route intravenous, time infinity; details: in vivo
How it was run: (§5)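 Pure active (R)-enantiomer given IV at 1 mg/kg to rat, dog and monkey. Exposure (AUCinf) of the (R)- and (S)-enantiomers measured; their AUC ratio reported as an index of in vivo interconversion.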

[34] = Chemical stability in phosphate buffer saline at pH 7.4 assessed as parent compound remaining after 48 hrs; type: physicochemical; details: phosphate buffered saline, read-out: Stability; how it was run: as §1
[35] = molecular target: Indoleamine 2,3-dioxygenase 1 (Mus musculus, UniProt P28776); experiment: Inhibition of mouse IDO-1 using tryptophan as substrate after 22 mins by LC-MS/MS method
[36] = Metabolic stability in mouse plasma assessed as parent compound remaining after 48 hrs; type: ADME, cell-free; details: read-out: Stability; how it was run: as §4
[37] = system: Rattus norvegicus; experiment: AUC (infinity) in rat assessed as (S)-3-(5-fluoro-1H-indol-3-yl)pyrrolidine-2,5-dione at 1 mg/kg, iv; type: ADME, organism-based; set-up: dose 1 mg/kg, time infinity, route intravenous; details: in vivo; how it was run: as §5
[38] = system: Cynomolgus monkey; experiment: AUC (infinity) in cynomolgus monkey assessed as (S)-3-(5-fluoro-1H-indol-3-yl)pyrrolidine-2,5-dione at 1 mg/kg, iv; type: ADME, organism-based, Macaca fascicularis; set-up: dose 1 mg/kg, route intravenous, time infinity; details: in vivo; how it was run: as §5
[39] = Metabolic stability in dog acidified plasma assessed as parent compound remaining after 48 hrs; type: ADME, cell-free, Canis lupus familiaris; details: read-out: Stability; how it was run: as §4
[40] = AUC (infinity) in cynomolgus monkey at 1 mg/kg, iv; type: ADME, organism-based, Macaca fascicularis; set-up: dose 1 mg/kg, route intravenous, time infinity; details: in vivo

Indoleamine 2,3-dioxygenase 1 (Homo sapiens, UniProt P14902), sequence (P14902 whole entry): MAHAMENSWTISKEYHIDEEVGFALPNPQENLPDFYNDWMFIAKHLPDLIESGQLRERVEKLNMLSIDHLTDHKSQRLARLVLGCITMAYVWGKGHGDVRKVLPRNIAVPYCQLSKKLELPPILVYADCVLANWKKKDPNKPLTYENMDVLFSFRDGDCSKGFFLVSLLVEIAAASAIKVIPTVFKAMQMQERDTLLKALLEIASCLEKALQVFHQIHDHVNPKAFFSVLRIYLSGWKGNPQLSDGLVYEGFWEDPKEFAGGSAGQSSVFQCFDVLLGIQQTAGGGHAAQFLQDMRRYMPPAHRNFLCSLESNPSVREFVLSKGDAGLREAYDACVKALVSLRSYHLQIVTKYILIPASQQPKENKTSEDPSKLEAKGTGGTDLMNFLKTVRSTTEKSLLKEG
Cytochrome P450 2C9, sequence (P11712 whole entry): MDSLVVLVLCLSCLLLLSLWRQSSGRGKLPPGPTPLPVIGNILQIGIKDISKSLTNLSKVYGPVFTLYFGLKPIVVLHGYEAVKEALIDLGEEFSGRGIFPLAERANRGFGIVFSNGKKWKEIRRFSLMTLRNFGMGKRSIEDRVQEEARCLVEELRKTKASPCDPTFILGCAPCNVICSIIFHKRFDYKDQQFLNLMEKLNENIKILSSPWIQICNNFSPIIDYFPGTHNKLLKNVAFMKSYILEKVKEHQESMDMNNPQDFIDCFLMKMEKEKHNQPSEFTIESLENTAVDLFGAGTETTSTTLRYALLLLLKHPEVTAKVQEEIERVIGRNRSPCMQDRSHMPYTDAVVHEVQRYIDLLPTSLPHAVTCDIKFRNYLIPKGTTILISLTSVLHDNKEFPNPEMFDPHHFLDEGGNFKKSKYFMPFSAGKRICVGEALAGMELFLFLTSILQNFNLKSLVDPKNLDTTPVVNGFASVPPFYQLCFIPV
Indoleamine 2,3-dioxygenase 1 (Mus musculus, UniProt P28776), sequence (P28776 whole entry): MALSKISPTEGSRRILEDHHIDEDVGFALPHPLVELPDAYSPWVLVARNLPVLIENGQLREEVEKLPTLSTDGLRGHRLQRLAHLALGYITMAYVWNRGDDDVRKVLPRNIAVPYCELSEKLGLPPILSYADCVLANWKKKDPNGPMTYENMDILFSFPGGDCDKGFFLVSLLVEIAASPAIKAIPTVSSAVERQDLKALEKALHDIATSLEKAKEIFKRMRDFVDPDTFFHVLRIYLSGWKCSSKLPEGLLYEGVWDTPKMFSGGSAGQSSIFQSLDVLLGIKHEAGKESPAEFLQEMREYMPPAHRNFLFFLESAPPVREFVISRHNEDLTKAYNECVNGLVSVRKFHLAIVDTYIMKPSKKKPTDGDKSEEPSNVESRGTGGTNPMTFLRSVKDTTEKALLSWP
Cytochrome P450 2D6, sequence (P10635 whole entry): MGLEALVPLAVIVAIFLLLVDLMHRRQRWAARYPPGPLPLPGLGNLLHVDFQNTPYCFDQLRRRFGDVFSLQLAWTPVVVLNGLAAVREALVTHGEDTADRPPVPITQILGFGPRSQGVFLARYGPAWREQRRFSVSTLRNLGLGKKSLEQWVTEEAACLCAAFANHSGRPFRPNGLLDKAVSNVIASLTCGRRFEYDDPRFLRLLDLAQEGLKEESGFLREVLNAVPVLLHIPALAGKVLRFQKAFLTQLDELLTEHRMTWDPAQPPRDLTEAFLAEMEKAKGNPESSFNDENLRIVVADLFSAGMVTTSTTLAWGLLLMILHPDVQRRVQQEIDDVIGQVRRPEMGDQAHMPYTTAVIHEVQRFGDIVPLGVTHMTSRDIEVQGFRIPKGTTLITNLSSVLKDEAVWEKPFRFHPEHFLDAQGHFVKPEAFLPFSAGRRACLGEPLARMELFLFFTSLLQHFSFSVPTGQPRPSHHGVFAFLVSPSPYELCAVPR
Cytochrome P450 2C19, sequence (P33261 whole entry): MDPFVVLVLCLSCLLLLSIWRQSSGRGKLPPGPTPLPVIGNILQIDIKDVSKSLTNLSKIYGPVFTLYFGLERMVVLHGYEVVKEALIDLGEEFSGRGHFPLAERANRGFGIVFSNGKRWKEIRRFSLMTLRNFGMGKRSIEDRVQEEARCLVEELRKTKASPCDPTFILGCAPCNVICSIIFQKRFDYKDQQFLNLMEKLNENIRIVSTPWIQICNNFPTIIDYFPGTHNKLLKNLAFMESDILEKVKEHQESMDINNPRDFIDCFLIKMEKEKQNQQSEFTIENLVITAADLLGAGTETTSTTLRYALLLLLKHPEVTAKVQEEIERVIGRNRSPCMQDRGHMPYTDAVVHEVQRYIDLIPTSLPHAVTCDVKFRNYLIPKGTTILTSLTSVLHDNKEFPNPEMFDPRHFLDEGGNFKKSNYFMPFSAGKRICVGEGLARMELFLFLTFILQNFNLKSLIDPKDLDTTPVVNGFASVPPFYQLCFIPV
Cytochrome P450 3A4, sequence (P08684 whole entry): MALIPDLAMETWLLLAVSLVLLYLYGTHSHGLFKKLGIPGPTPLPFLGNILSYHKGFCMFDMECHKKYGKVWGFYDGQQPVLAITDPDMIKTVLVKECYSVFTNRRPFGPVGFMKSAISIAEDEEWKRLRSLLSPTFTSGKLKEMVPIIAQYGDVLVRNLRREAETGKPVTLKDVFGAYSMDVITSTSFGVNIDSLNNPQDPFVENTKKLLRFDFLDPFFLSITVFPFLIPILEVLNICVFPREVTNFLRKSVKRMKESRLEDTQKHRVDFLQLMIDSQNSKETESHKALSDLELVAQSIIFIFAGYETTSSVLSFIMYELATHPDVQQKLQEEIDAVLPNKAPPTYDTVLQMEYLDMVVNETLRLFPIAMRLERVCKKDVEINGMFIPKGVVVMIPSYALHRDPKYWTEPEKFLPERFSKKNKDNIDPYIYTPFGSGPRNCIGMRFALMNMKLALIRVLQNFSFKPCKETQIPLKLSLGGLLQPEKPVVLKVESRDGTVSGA

Drug metabolism [1]: Metabolite_Detected | fraction unbound at 48 h [2]: 0.286 | Drug metabolism [3]: Metabolite_Detected | Drug metabolism [4]: Metabolite_Detected | Drug metabolism [5]: Metabolite_Detected | Drug metabolism [7]: Metabolite_Detected
Compound: O=C1C[C@@H](c2c[nH]c3ccc(F)cc23)C(=O)N1
Drug metabolism [6]: Metabolite detected

IC50 [8]: 9.7 µM
Compound: O=C1CC(c2c[nH]c3ccc(C(F)(F)F)cc23)C(=O)N1 (centres undefined)

IC50 [8]: 0.58 µM
Compound: O=C1C[C@H](c2c[nH]c3cc(Cl)c(F)cc23)C(=O)N1

clearance [9]: 15.6 mL/min/kg | Papp [10]: 28 ×10⁻⁶ cm/s | IC50 [11]: > 10 µM | bioavailability [12]: 65% | IC50 [13]: > 10 µM | clearance [14]: < 10 µL/min/mg | IC50 [15]: > 10 µM | bioavailability [16]: 63% | clearance [17]: < 10 µL/min/mg | IC50 [18]: > 10 µM | fraction unbound [19]: 0.43 | fraction unbound [20]: 0.55 | efflux ratio [21]: 0.77 | IC50 [22]: > 10 µM | Vd [23]: 1.2 L/kg | half-life [24]: 58.2 min
Compound: O=C1C[C@H](c2c[nH]c3ccccc23)C(=O)N1

IC50 [8]: > 50 µM
Compound: O=C1CC(c2cccc3cc(Cl)ccc23)C(=O)N1 (centres undefined)

IC50 [8]: 83 µM
Compound: O=C1C[C@@H](c2c[nH]c3ccccc23)C(=O)N1

IC50 [8]: 0.83 µM
Compound: O=C1CC(c2c[nH]c3ccc(Cl)cc23)C(=O)N1 (centres undefined)

IC50 [8]: > 50 µM
Compound: COc1ccc2c(C3CC(=O)NC3=O)c[nH]c2c1 (centres undefined)

Compound: O=C1C[C@H](c2c[nH]c3ccc(F)cc23)C(=O)N1
metabolised [25]: 61% | AUC(0-inf) [26]: 2270 ng·h/mL | IC50 [27]: 0.2 µM | metabolised [28]: 39% | remaining at 48 h [29]: 27% | Drug metabolism [30]: Metabolite_Detected | remaining at 48 h [31]: 30% | fraction unbound at 48 h [2]: 0.449 | AUC(0-inf) [32]: 696 ng·h/mL | AUC [33]: 124 ng·h/mL | remaining at 48 h [34]: 89% | IC50 [35]: 7.3 µM | remaining at 48 h [36]: 35% | AUC [37]: 153 ng·h/mL | AUC [38]: 3516 ng·h/mL | remaining at 48 h [39]: 93.5% | AUC(0-inf) [40]: 6810 ng·h/mL

IC50 [8]: > 50 µM
Compound: O=C1CC(c2cccc3ccc(Cl)cc23)C(=O)N1 (centres undefined)

IC50 [8]: > 50 µM
Compound: O=C1C[C@@H](c2c[nH]c3cc(Cl)c(F)cc23)C(=O)N1

IC50 [8]: 1.2 µM
Compound: N#Cc1ccc2[nH]cc(C3CC(=O)NC3=O)c2c1 (centres undefined)
